From ChEMBL document CHEMBL3414422, “Synthesis of new steroidal inhibitors of P-glycoprotein-mediated multidrug resistance and biological evaluation on K562/R7 erythroleukemia cells” (J Med Chem, 2015)

Experiments:
[1] = tested on: K562/R7; assay: Inhibition of p-gp (unknown origin) in doxorubicin-resistant human K562/R7 cells assessed as increase in daunorubicin accumulation measured as fluorescence ratio at 10 uM incubated for 1 hr with 10 uM daunorubicin by flow cytometry relative to control; format: cell-based
In short: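 Resistant K562/R7 cells ([…]) incubated 1 h at 37 °C in RPMI 1640 with daunorubicin 10 µM, with or without steroid at 10 µM; intracellular fluorescence read by flow cytometry. Accumulation index = daunorubicin fluorescence ratio with/without modulator. Cyclosporin A as positive control. Duplicates, at least three separate experiments.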

[2] = Intrinsic cytotoxicity against human K562 cells assessed as cell survival […] by MTT assay; format: cell-based; conditions: read-out: Survival

SMILES	Ratio [1]	viability [2]
COCO[C@H]1C[C@H]2[C@@H]([C@H](O)C[C@@H]3CC(=O)CC[C@@]32C)[C@@H]2CC[C@H](C(C)CCC(=O)OC)[C@@]12C (some centres not stated)	2.1	84.7%
COCCCC(C)[C@H]1CC[C@H]2[C@@H]3[C@H](OC(=O)c4ccccc4)C[C@@H]4CC(=O)CC[C@]4(C)[C@H]3C[C@H](O[C@@H]3CCCCO3)[C@]12C (some centres not stated)	2.4	54.4%
COC(=O)CCC(C)[C@H]1CC[C@H]2[C@@H]3[C@H](OC(=O)c4ccccc4)C[C@@H]4CC(=O)CC[C@]4(C)[C@H]3C[C@H](O[C@@H]3CCCCO3)[C@]12C (some centres not stated)	2.1	56.4%
CC(=O)[C@H]1CC[C@H]2[C@@H]3CC[C@H]4CC(=O)CC[C@]4(C)[C@H]3CC[C@]12C	1	
CC(=O)[C@H]1CC[C@H]2[C@@H]3CC[C@@H]4CC(=O)CC[C@]4(C)[C@H]3CC[C@]12C	1.2	
CC(=O)[C@H]1CC[C@H]2[C@H]3[C@H]([C@H](O)C[C@]12C)[C@@]1(C)CCC(=O)C[C@H]1C[C@H]3O	1.1	
CC(=O)[C@H]1CC[C@H]2[C@H]3[C@H]([C@H](OC(=O)c4ccccc4)C[C@]12C)[C@@]1(C)CCC(=O)C[C@@H]1C[C@H]3OC(=O)c1ccccc1	2.5	71.1%
COC(=O)CCC(C)[C@H]1CC[C@H]2[C@@H]3[C@H](O[C@@H]4CCCCO4)C[C@@H]4CC(=O)CC[C@]4(C)[C@H]3C[C@H](OC(=O)c3ccccc3)[C@]12C (some centres not stated)	2.9	51.3%
COCCCC(C)[C@H]1CC[C@H]2[C@@H]3[C@H](OC(=O)c4ccccc4)C[C@@H]4CC(=O)CC[C@]4(C)[C@H]3C[C@H](OC(=O)c3ccccc3)[C@]12C (some centres not stated)	1.7	50.7%
CC(=O)[C@H]1CC[C@H]2[C@H]3[C@H]([C@H](OC(=O)c4ccccc4)C[C@]12C)[C@@]1(C)CCC(=O)C[C@H]1C[C@H]3OC(=O)c1ccccc1	2.5	66.4%
COCO[C@H]1C[C@H]2[C@@H]([C@H](OC(=O)c3ccccc3)C[C@@H]3CC(=O)CC[C@@]32C)[C@@H]2CC[C@H](C(C)CCC(=O)OC)[C@@]12C (some centres not stated)	2.9	49.7%
CC(=O)[C@@]1(O[C@@H]2CCCCO2)CC[C@H]2[C@@H]3CC[C@@H]4CC(=O)CC[C@]4(C)[C@H]3[C@H](O[C@H]3CCCCO3)C[C@@]21C	2.5	67.9%
CC(=O)[C@@]1(O)CC[C@H]2[C@@H]3CCC4=CC(=O)CC[C@]4(C)[C@H]3CC[C@@]21C	1	
COCCCC(C)[C@H]1CC[C@H]2[C@@H]3[C@H](O[C@H]4CCCCO4)C[C@@H]4CC(=O)CC[C@]4(C)[C@H]3C[C@H](OC(=O)c3ccccc3)[C@]12C (some centres not stated)	3.1	56.3%
CC(=O)[C@@]1(O[C@H]2CCCCO2)CC[C@H]2[C@@H]3CC[C@@H]4CC(=O)CC[C@]4(C)[C@H]3CC[C@@]21C	2.4	
CC(=O)[C@H]1CC[C@H]2[C@@H]3CCC4=CC(=O)CC[C@]4(C)[C@H]3CC[C@]12C [PROGESTERONE]	1.2	81.6%
CC(=O)[C@@]1(O)CC[C@H]2[C@@H]3CC[C@@H]4CC(=O)CC[C@]4(C)[C@H]3CC[C@@]21C	1.1	
COC(=O)CCC(C)[C@H]1CC[C@H]2[C@@H]3[C@H](OC(=O)c4ccccc4)C[C@@H]4CC(=O)CC[C@]4(C)[C@H]3C[C@H](O[C@H]3CCCCO3)[C@]12C (some centres not stated)	2.7	53.5%
CC(=O)[C@H]1CC[C@H]2[C@H]3[C@H]([C@H](O[C@@H]4CCCCO4)C[C@]12C)[C@@]1(C)CCC(=O)C[C@H]1C[C@H]3OC1CCCCO1 (mixture of isomers)	2.6	86.7%
CC(=O)[C@H]1CC[C@H]2[C@H]3[C@H]([C@H](O[C@H]4CCCCO4)C[C@]12C)[C@@]1(C)CCC(=O)C[C@@H]1C[C@H]3OC(=O)c1ccccc1	2.3	
CC(=O)[C@@]1(O[C@@H]2CCCCO2)CC[C@H]2[C@@H]3CCC4=CC(=O)CC[C@]4(C)[C@H]3CC[C@@]21C	2.4	
COC(=O)CCC(C)[C@H]1CC[C@H]2[C@@H]3[C@H](OC4CCCCO4)C[C@@H]4CC(=O)CC[C@]4(C)[C@H]3C[C@H](OC3CCCCO3)[C@]12C (mixture of isomers)	3.5	63.2%
COC(=O)CCC(C)[C@H]1CC[C@H]2[C@@H]3[C@H](OC4=CCOCC4)C[C@@H]4CC(=O)CC[C@]4(C)[C@H]3C[C@H](OC3=CCOCC3)[C@]12C (some centres not stated)	3.7	76.3%
CC(=O)[C@H]1CC[C@H]2[C@@H]3CCC4=CC(=O)CC[C@]4(C)[C@H]3[C@H](O)C[C@]12C	1	
CC(=O)[C@H]1CC[C@H]2[C@H]3[C@H]([C@H](O[C@H]4CCCCO4)C[C@]12C)[C@@]1(C)CCC(=O)C[C@H]1C[C@H]3OC1CCCCO1 (mixture of isomers)	2.5	84.4%

SMILES	Ratio [1]	viability [2]
CC(=O)[C@H]1CC[C@H]2[C@@H]3CCC4=CC(=O)CC[C@]4(C)[C@H]3[C@H](O[C@H]3CCCCO3)C[C@]12C	2.4	
C[C@]12CC[C@H]3[C@@H](CCC4=CC(=O)CC[C@@]43C)[C@@H]1CC[C@@H]2C(=O)COC1CCCCO1 (mixture of isomers)	1.6	
CC(=O)[C@H]1CC[C@H]2[C@@H]3CC[C@@H]4CC(=O)CC[C@]4(C)[C@H]3[C@H](O[C@H]3CCCCO3)C[C@]12C	2.5	
COCCCC(C)[C@H]1CC[C@H]2[C@@H]3[C@H](OC(=O)c4ccccc4)C[C@@H]4CC(=O)CC[C@]4(C)[C@H]3C[C@H](O[C@H]3CCCCO3)[C@]12C (some centres not stated)	2.2	75.8%
CC(=O)[C@H]1CC[C@H]2[C@@H]3[C@H](OC4CCCCO4)C[C@@H]4CC(=O)CC[C@]4(C)[C@H]3CC[C@]12C (mixture of isomers)	2.4	
CC(=O)[C@H]1CC[C@H]2[C@@H]3[C@H](OC(=O)c4ccccc4)C[C@@H]4CC(=O)CC[C@]4(C)[C@H]3CC[C@]12C	2.2	
COC(=O)CCC(C)[C@H]1CC[C@H]2[C@@H]3[C@H](O[C@H]4CCCCO4)C[C@@H]4CC(=O)CC[C@]4(C)[C@H]3C[C@H](OC(=O)c3ccccc3)[C@]12C (some centres not stated)	3.3	44.6%
CC(=O)[C@H]1CC[C@H]2[C@H]3[C@H]([C@H](OC(=O)c4ccccc4)C[C@]12C)[C@@]1(C)CCC(=O)C[C@H]1C[C@H]3O[C@@H]1CCCCO1	2.8	61.5%
CC(=O)[C@@]1(O[C@@H]2CCCCO2)CC[C@H]2[C@@H]3CC[C@@H]4CC(=O)CC[C@]4(C)[C@H]3CC[C@@]21C	2.3	
CC(=O)[C@@]1(O[C@H]2CCCCO2)CC[C@H]2[C@@H]3CCC4=CC(=O)CC[C@]4(C)[C@H]3CC[C@@]21C	2.8	
COC(=O)CCC(C)[C@H]1CC[C@H]2[C@@H]3[C@H](O)C[C@@H]4CC(=O)CC[C@]4(C)[C@H]3C[C@H](O)[C@]12C (some centres not stated)	1.5	
CC(=O)[C@H]1CC[C@H]2[C@H]3[C@H]([C@H](OC(=O)c4ccccc4)C[C@]12C)[C@@]1(C)CCC(=O)C[C@H]1C[C@H]3O	2.3	81.1%
CC#C[C@]1(O)CC[C@H]2[C@@H]3CCC4=CC(=O)CCC4=C3[C@@H](c3ccc(N(C)C)cc3)C[C@@]21C [MIFEPRISTONE]	2.4	95.6%
COC(=O)CCC(C)[C@H]1CC[C@H]2[C@@H]3[C@H](OC(=O)c4ccccc4)C[C@@H]4CC(=O)CC[C@]4(C)[C@H]3C[C@H](OC(=O)c3ccccc3)[C@]12C (some centres not stated)	1.5	57.3%
CC(=O)[C@H]1CC[C@H]2[C@H]3[C@H]([C@H](O)C[C@]12C)[C@@]1(C)CCC(=O)C[C@H]1C[C@H]3OC(=O)c1ccccc1	1.4	92.9%
CC(=O)[C@H]1CC[C@H]2[C@H]3[C@H]([C@H](O[C@@H]4CCCCO4)C[C@]12C)[C@@]1(C)CCC(=O)C[C@H]1C[C@H]3OC(=O)c1ccccc1	2.9	80.8%
COCCCC(C)[C@H]1CC[C@H]2[C@@H]3[C@H](O[C@@H]4CCCCO4)C[C@@H]4CC(=O)CC[C@]4(C)[C@H]3C[C@H](OC(=O)c3ccccc3)[C@]12C (some centres not stated)	3.4	51%
CC(=O)[C@H]1CC[C@H]2[C@@H]3CC[C@@H]4CC(=O)CC[C@]4(C)[C@H]3[C@H](O[C@@H]3CCCCO3)C[C@]12C	2.5	
CC(=O)[C@H]1CC[C@H]2[C@H]3[C@H]([C@H](O[C@H]4CCCCO4)C[C@]12C)[C@@]1(C)CCC(=O)C[C@H]1C[C@H]3OC(=O)c1ccccc1	2.3	100%
CC(=O)[C@H]1CC[C@H]2[C@@H]3CC[C@@H]4CC(=O)CC[C@]4(C)[C@H]3[C@H](O)C[C@]12C	1	
COc1ccc(CCN(C)CCCC(C#N)(c2ccc(OC)c(OC)c2)C(C)C)cc1OC (configuration not stated)		93.3%
CC(=O)[C@@]1(O)CC[C@H]2[C@@H]3CC[C@@H]4CC(=O)CC[C@]4(C)[C@H]3[C@H](O)C[C@@]21C	1	
CC(=O)[C@H]1CC[C@H]2[C@H]3[C@H]([C@H](O[C@@H]4CCCCO4)C[C@]12C)[C@@]1(C)CCC(=O)C[C@@H]1C[C@H]3OC(=O)c1ccccc1	2.4	77.8%
COCO[C@@H]1C[C@@H]2CC(=O)CC[C@]2(C)[C@H]2C[C@H](O)[C@]3(C)[C@@H](C(C)CCC(=O)OC)CC[C@H]3[C@H]12 (some centres not stated)	1.8	95.7%
